Activity calls are given as the source filed them. The rule behind the calls is not given here.

This is an account of results in ChEMBL document CHEMBL4359838, “Glucopyranosylidene-spiro-imidazolinones, a New Ring System: Synthesis and Evaluation as Glycogen Phosphorylase Inhibitors by Enzyme Kinetics and X-ray Crystallography” (J Med Chem, 2019).

Data set [1] is described as follows: Inhibition of rabbit muscle Glycogen phosphorylase b using alpha-D-glucose-1-phosphate as substrate in presence of AMP by dixon plot analysis. The arrangement: species or system Oryctolagus cuniculus. The gist of the method:
(§1)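 Rabbit muscle GPb (3 μg/mL) was assayed at 30 °C for glycogen synthesis in 30 mM imidazole/HCl pH 6.8 with 60 mM KCl, 0.6 mM EDTA, 0.6 mM DTT, 0.2% w/v glycogen and 1 mM AMP. Glc-1-P was varied (2, 3, 4, 6, 10 mM) at several inhibitor concentrations. Pi release gave initial rates; Ki came from Km(app) versus [inhibitor] by nonlinear regression.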

The nature of data set [2]: Inhibition of rabbit muscle Glycogen phosphorylase b using glucose-1-phosphate as substrate in presence of AMP. The arrangement: species or system Oryctolagus cuniculus. The gist of the method: as §1
Data set [3] in a line: Inhibition of rabbit muscle Glycogen phosphorylase a using glucose-1-phosphate as substrate. Details: species or system Oryctolagus cuniculus. The gist of the method: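 Rabbit muscle GPa (3 μg/mL) was run at 30 °C in the glycogen-synthesis direction in 30 mM imidazole/HCl pH 6.8 containing 60 mM KCl, 0.6 mM EDTA, 0.6 mM DTT and 0.2% w/v glycogen, without AMP. Glc-1-P was 2, 3, 4, 6 and 10 mM with varied inhibitor. Inorganic phosphate release was measured; Ki came from the Km(app) versus [inhibitor] fit.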

For data set [4], the species on record is Homo sapiens. The data set can be described thus: Competitive inhibition of human liver Glycogen phosphorylase a up to 10 uM using glucose-1-phosphate as substrate by Lineweaver-Burk plot analysis. The gist of the method:
(§2)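 Human liver GPa (1 μg/mL) assayed at 30 °C toward glycogen synthesis in 30 mM imidazole/HCl pH 6.8 with 60 mM KCl, 0.6 mM EDTA, 0.6 mM DTT, 0.2% w/v glycogen and no AMP. Glc-1-P was varied at 1, 2, 3, 4 and 6 mM against several inhibitor levels. Released Pi was read; Ki came from Km(app) versus [inhibitor] by weighted nonlinear regression.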

Data set [5] is described as follows: Inhibition of human liver Glycogen phosphorylase a using glucose-1-phosphate as substrate. The gist of the method:
as §2

The subject of a further data set is HepG2. The experiment in a line: Cytotoxicity against human HepG2 cells at 80 to 516 uM incubated for 2 hrs. The data set is classed as cell-based. The following applies: hepg2, 2 h.
The species named for data set [6] is Homo sapiens. The data set can be described thus: Competitive inhibition of human liver Glycogen phosphorylase a up to 3 uM using glucose-1-phosphate as substrate by Lineweaver-Burk plot analysis. The method, boiled down: as §2
Data set [7] in a line: Inhibition of Glycogen phosphorylase in human HepG2 cells incubated for 2 hrs. The data set is classed as cell-based. The method, boiled down:
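HepG2 cells were precultured in 25 mmol/L glucose with 10 nM insulin to load glycogen. They were then shifted to 5 mmol/L glucose with inhibitor at 80–516 μM for 2 h to drive glycogenolysis. GP activity was read spectrophotometrically in the whole homogenate, and IC50 was derived from the concentration series.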

For the next data set, the species on record is Oryctolagus cuniculus. The data set can be described thus: Inhibition of rabbit muscle Glycogen phosphorylase b at 625 uM using glucose-1-phosphate as substrate in presence of AMP relative to control.
For data set [8], the species on record is Homo sapiens. The data set can be described thus: Competitive inhibition of human liver Glycogen phosphorylase a up to 35 uM using glucose-1-phosphate as substrate by Lineweaver-Burk plot analysis. The method, boiled down: as §2
Data set [9] is filed under the species Homo sapiens. The experiment in a line: Competitive inhibition of human liver Glycogen phosphorylase a up to 1000 uM using glucose-1-phosphate as substrate by Lineweaver-Burk plot analysis.
The species entered for data set [10] is Homo sapiens. The data set can be described thus: Competitive inhibition of human liver Glycogen phosphorylase a up to 650 uM using glucose-1-phosphate as substrate by Lineweaver-Burk plot analysis. The gist of the method: as §2
The species named for data set [11] is Homo sapiens. The data set can be described thus: Competitive inhibition of human liver Glycogen phosphorylase a up to 180 uM using glucose-1-phosphate as substrate by Lineweaver-Burk plot analysis. The method, boiled down: as §2

As a reminder, the Ki is a measure of affinity in units of concentration, obtained from inhibition or displacement. For the compound `OC[C@H]1O[C@]2(ON=C(c3ccccc3)S2)[C@H](O)[C@@H](O)[C@@H]1O`, in data set [1], the inhibition constant Ki was 26 µM.
The inhibition is the percentage by which the read-out fell short of the control. With `O=C1N=C(c2ccccc2)N[C@@]12O[C@H](CO)[C@@H](O)[C@H](O)[C@H]2O`, the inhibition constant Ki in data set [2] came out at 9 µM; in data set [3], 4.5 µM; in data set [5] it was 8.4 µM. Also, the inhibition result in the data set listed under Homo sapiens [4] is “Active”.
The IC50 is the point on the concentration scale where inhibition reaches its midpoint. `O=C1N=C(c2ccc3ccccc3c2)N[C@@]12O[C@H](CO)[C@@H](O)[C@H](O)[C@H]2O`: the Ki in data set [2] worked out at 2.11 µM; in data set [3] it was 1.13 µM; in data set [5], 1.72 µM. Also, the Activity entry in the data set with HepG2 is “Non-Toxic”. The inhibition entry in the data set listed under Homo sapiens [6] is “Active”. The IC50 in data set [7] was determined as 177 µM.
For the compound `O=C1NC(=S)N[C@@]12O[C@H](CO)[C@@H](O)[C@H](O)[C@H]2O`, the Ki in data set [2] came to 5.1 µM.
Consider `O=C1N=C(c2ccc(C(F)(F)F)cc2)N[C@@]12O[C@H](CO)[C@@H](O)[C@H](O)[C@H]2O`, for which the inhibition result in the data set listed under Oryctolagus cuniculus was “inactive”.
`O=C1NC(=O)[C@@]2(N1)O[C@H](CO)[C@@H](O)[C@H](O)[C@H]2O`: the inhibitory constant (Ki) in data set [2] turned out to be 3.1 µM.
For `O=C1N=C(c2cccc3ccccc23)N[C@@]12O[C@H](CO)[C@@H](O)[C@H](O)[C@H]2O`, the Ki came out at 13 µM in [2], 6.6 µM in [3] and 22.2 µM in [5]. Also, the inhibition entry in the data set filed under Homo sapiens [8] is “Active”.
For the compound `O=C1N=C(c2ccc(C(F)(F)F)cc2)N[C@]12O[C@H](CO)[C@@H](O)[C@H](O)[C@H]2O`, the inhibition result in the data set listed under Oryctolagus cuniculus was “inactive”.
As for `O=C1NC(=O)[C@]2(N1)O[C@H](CO)[C@@H](O)[C@H](O)[C@H]2O`, the Ki in [2] was 105 to 320 µM.
With `O=C1N=C(c2cccc3ccccc23)N[C@]12O[C@H](CO)[C@@H](O)[C@H](O)[C@H]2O`, the Ki in data set [3] was found to be 653 µM; in data set [5], 1170 µM. Also, in the data set filed under Oryctolagus cuniculus, the inhibition result was “inactive”. Besides, the inhibition entry in the data set listed under Homo sapiens [9] was “Active”.
Turning to `O=C1N=C(c2ccc3ccccc3c2)N[C@]12O[C@H](CO)[C@@H](O)[C@H](O)[C@H]2O`, the inhibition result in the data set filed under Homo sapiens [10] is “Active”. Moreover, the Ki in [3] was found to be 212 µM; in data set [5], 371 µM. Moreover, the inhibition in the data set filed under Oryctolagus cuniculus is 25%.
Take `O=C1N=C(c2ccccc2)N[C@]12O[C@H](CO)[C@@H](O)[C@H](O)[C@H]2O`: the inhibition constant (Ki) in [2] came out at 136 µM; in [3], 34.2 µM; in data set [5] it was 96.7 µM. In addition, the inhibition entry in the data set listed under Homo sapiens [11] is “Active”.
